This is an account of results in article PMC9532533 (Acta Pharmaceutica Sinica. B, 2022).

The test system of data set [1] is 32D KIT^D816V xenografts. Briefly: In vivo antitumor efficacy, 32D KIT^D816V xenograft. Also noted: species or system nude mice. The settings on record: i.g., BID × 12; for mortality and body weight loss: whole period of treatment.
Data set [2] deals with phosphorylation of KIT^D816V and downstream STAT3 and ERK. As to the kind of experiment: Western blot of KIT signaling in 32D KIT^D816V cells. Particulars: 4-h treatment. The format is cell-based, murine.
Data set [3] in a line: Pharmacokinetics in mice. The format is in vivo, male ICR (CD-1) mice. The settings on record: male, ICR (CD-1), mouse, plasma; for AUC(0-t) / half-life: po, 10 mg/kg. The gist of the method:
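Male ICR (CD-1) mice, n = 3 per route, each given a single dose of test compound: 2 mg/kg i.v. or 10 mg/kg p.o. Plasma drug levels measured by LC/MS/MS, and key PK parameters derived from these concentration data.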

The subject of data set [4] is 32D KIT V559D cells. As to the kind of experiment: Antiproliferation assay, 32D KIT V559D cells. The format is cell-based, murine. Particulars: Mus musculus, read-out: GI50, V559D.
Data set [5] relates to 32D cells. Briefly: Antiproliferation assay, normal parent 32D cells. The format is cell-based, murine. The settings on record: Mus musculus, read-out: 32D cells (GI50, nmol/L).
Data set [6] has as its system 32D KIT V559D/N822K cells. Briefly: Antiproliferation assay, 32D KIT V559D/N822K cells. The settings on record: Mus musculus, read-out: GI50, V559D/N822K. The format is cell-based, murine.
Data set [7] has as its system 32D KIT V559D/V654A cells. Briefly: Antiproliferation assay, 32D KIT V559D/V654A cells. The format is cell-based, murine. The settings on record: Mus musculus, read-out: GI50, V559D/V654A.

For the compound `COCCn1cc(C#Cc2cc(C(=O)NCc3ccsc3)ccc2C)c2c(N)ncnc21` [Compound 57], the “suppression of growth of 32D KIT^D816V xenografts” value in data set [1] (high dose group 100 mg/kg) came to 50%. The “mortality and body weight loss” value in data set [1] was “no mortality or obvious body weight loss”. The “inhibition of phosphorylation of KIT^D816V and downstream STAT3 and ERK” value in data set [2] is on record as “potent inhibition effects”. Moreover, in data set [3], the AUC(0-t) (in general, exposure summed from dosing to a finite time, without extrapolation to infinity) was found to be 233 ng·h/mL and the half-life – broadly, how long it takes for the measured level to halve – is 1.34 h.
`CCn1c(=O)c(-c2cc(NC(=O)Nc3ccccc3)c(F)cc2Br)cc2cnc(NC)cc21` [Ripretinib, ripretinib, reference compound]: in data set [1], the “mortality and body weight loss” value is recorded as “no mortality or obvious body weight loss”.
Turning to `Cc1ccc(C(=O)NCc2ccsc2)cc1C#Cc1cn(C(C)C)c2ncnc(N)c12` [Compound 54], the GI50 in data set [4] is 0.09 nM; in data set [5], above 1000 nmol/L; in data set [6], 0.8 nM; in data set [7] it was 1.1 nM. Besides, the “TGI (tumor growth inhibition)” value was 45% in data set [1] (20 mg/kg) and 71% in data set [1] (40 mg/kg). Further, the “mortality and body weight loss” value in data set [1] is recorded as “no mortality or obvious body weight loss”. Besides, the “inhibition of phosphorylation of KIT^D816V and downstream STAT3 and ERK” value in data set [2] is “potent inhibition effects”. Moreover, in data set [3] (oral, 10 mpk), the bioavailability – broadly, dose-corrected exposure relative to a reference, in per cent – worked out at 29.9%. In data set [3], this compound showed an AUC(0-t) of 1280 ng·h/mL. In data set [3], this compound had a half-life of 2.29 h.
